# Assay results pooled from the literature.
# Protocols differ between the studies behind these lines.
# Target: Serine/threonine-protein kinase MRCK beta (CDC42BPB, Homo sapiens, UniProt Q9Y5S2)
SMILES,assay,conditions,measurement,result
CN([C@@H]1CCc2c(CC(=O)O)c3cc(S(C)(=O)=O)ccc3n2C1)S(=O)(=O)c1ccc(F)cc1,"cell-free assay, competition with immobilised ligand",1 µM,remaining binding,100%
O=C(Nc1cnn(-c2csc(C(=O)NC3COC3)c2)c1)Nc1ccccc1Cl,"enzyme activity, inhibitor",5 µM,remaining activity,97.1%
CSc1cccnc1N1CCN(Cc2nc3ccccc3[nH]2)CC1,"cell-free assay, competition with immobilised ligand",1 µM,remaining binding,100%
CC(C)(C)c1nc(-c2cccc(NS(=O)(=O)c3c(F)cccc3F)c2F)c(-c2ccnc(N)n2)s1,"enzyme activity, inhibitor, radiometric",1 µM,remaining activity,98%
Oc1cccc(-c2nc(N3CCOCC3)c3oc4ncccc4c3n2)c1,cell-free assay,0.5 µM,remaining signal,99.4%
COc1cc(Cl)c(C(=O)N[C@@H](CN[C@H]2CC[C@@H](N)CC2)Cc2ccc(C#N)cc2)cc1-c1ccc(CN[C@H](C)c2ccc(C)cc2)o1,"enzyme activity, inhibitor",1 µM,remaining activity,100%
Cc1ccc(Nc2nccc(N(C)c3ccc4c(C)n(C)nc4c3)n2)cc1S(N)(=O)=O,"enzyme activity, inhibitor",10 µM,inhibition,11%
CCc1ccccc1C(=O)Nc1n[nH]c2c(C)c(F)c(C3C(C#N)=C(C)N(C)C(C)=C3C#N)cc12,"cell-free assay, competition with immobilised ligand",1 µM,remaining binding,100%
CNC(=O)c1cc(Oc2ccc(NC(=O)Nc3ccc(Cl)c(C(F)(F)F)c3)cc2)ccn1,"enzyme activity, inhibitor",10 µM,inhibition,0%
Cc1c(NC(=O)c2cc(C(N)=O)nc3cc(F)ccc23)c(C(F)(F)F)nn1Cc1ccc(C#N)cc1,"cell-free assay, competition with immobilised ligand",1 µM,remaining binding,100%
COc1cc2ncnc(Nc3ccc(Oc4ccccc4)cc3C)c2cc1OC,"enzyme activity, inhibitor",1 µM,inhibition,-5%
N#CCCc1ccc2c(c1)-c1[nH]c3ccc([N+](=O)[O-])cc3c1CC(=O)N2,cell-free assay,0.5 µM,remaining signal,54.1%
Cc1nc(N2CC[C@@H](O)C2)ncc1-c1cc(C(F)(F)F)cc2[nH]ncc12,"cell-free assay, competition with immobilised ligand",1 µM,remaining binding,100%
CCCS(=O)(=O)Nc1ccc(F)c(C(=O)c2c[nH]c3ncc(-c4ccc(Cl)cc4)cc23)c1F,"enzyme activity, inhibitor",1 µM,inhibition,< 10%
Cc1cc(NC(=O)c2cccc3cc(-c4cccc5[nH]nc(N)c45)ccc23)ccc1F,"enzyme activity, inhibitor",0.1 µM,activity vs control,100%
CN1CCN(c2cnc3c(C4CCN(C(=O)c5ccc(OC(F)(F)F)cc5N)CC4)ncnc3c2)CC1,"cell-free assay, competition with immobilised ligand",1 µM,remaining binding,100%
COc1cccc2c(NCc3ccccc3)nc(-n3c(N)nc4ccccc43)nc12,"target engagement in cells, inhibitor, chemoproteomics",20 mM,inhibition,-1.3%
CCOC(=O)c1cc2cc(-c3cc(C(=O)NCc4ccc(C(=O)O)cc4)nn3C)ccc2[nH]1,"cell-free assay, competition with immobilised ligand",0.1 µM,remaining binding,88%
O=C1NC(=O)c2cc(Nc3ccc(F)cc3)c(Nc3ccc(F)cc3)cc21,cell-free assay,0.5 µM,remaining signal,100%
CCCOc1ccc(OC)c(F)c1C(=O)c1ccc(C(=O)N[C@@H]2CNC[C@H]2NC(=O)c2ccc3[nH]ncc3c2)cc1,"enzyme activity, inhibitor",0.1 µM,remaining activity,34%
Cc1ccc(C(=O)Nc2ccc(CN3CCN(C)CC3)c(C(F)(F)F)c2)cc1C#Cc1cnc2cccnn12,"enzyme activity, inhibitor",23.5 nM,remaining activity,95%
O=C1Nc2ccc(Cl)cc2C1=Cc1cc(Cl)c(O)c(Cl)c1,cell-free assay,0.5 µM,remaining signal,91.4%
CC(C)(O)[C@H]1CC[C@H](Nc2ccc3ncc(-c4cccc(C(F)(F)F)c4)n3n2)CC1,"enzyme activity, inhibitor",1 µM,remaining activity,98.9%
CC/C(=N\NC(=O)C(C)Nc1ccccc1)c1ccc(O)c(C)c1O (centres unmarked),"enzyme activity, inhibitor",0.1 µM,inhibition,7.1%
CN(c1ccnc(CNc2nc(Nc3ccc4c(c3)CC(=O)N4)ncc2C(F)(F)F)n1)S(C)(=O)=O,"cell-free assay, competition with immobilised ligand",1 µM,remaining binding,100%
CCN(CC)CCNC(=O)c1c(C)[nH]c(/C=C2\C(=O)Nc3ccc(F)cc32)c1C,"enzyme activity, inhibitor",10 µM,inhibition,17%
